Measurements from ChEMBL document CHEMBL1833877, “Antinociceptive properties of bergenin” (J Nat Prod, 2011).

Legend:
Mus musculus [1] = assay: Neurotoxicity in mouse assessed as effect on motor coordination by measuring reduced latency at 10 mg/kg, ip after 40 mins by rotarod test; format: toxicity, organism-based; set-up: dose 10 mg/kg, route intraperitoneal; conditions: in vivo
Summary of the method: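 Rotarod: a 3 cm bar split into five compartments, turning at a constant 5 rpm. Male mice were placed on the rod 40 min after ip dosing (vehicle 2% DMSO in saline), and time on the rod was recorded up to 120 s. Result is mean time per group; n = 6, one-way ANOVA with Tukey's test.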

Mus musculus [2] = assay: Neurotoxicity in mouse assessed as effect on motor coordination at 10 mg/kg, ip after 40 mins by open field test; format: toxicity, organism-based; set-up: dose 10 mg/kg, route intraperitoneal; conditions: in vivo
Summary of the method: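 Male mice were dosed ip (vehicle 2% DMSO in saline). 40 min later each was placed alone in a 40 × 60 × 50 cm wooden box with the floor divided into 12 squares. Squares crossed with all four paws were counted over 3 min. n = 6 mice per group, means ± SEM, one-way ANOVA with Tukey's test.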

Question: Which Activity (Mus musculus [1]) does the source give for `CN1C(=O)CN=C(c2ccccc2)c2cc(Cl)ccc21` [DIAZEPAM] here?
Answer: Toxic

Question: And the Activity (Mus musculus [2])?
Answer: Toxic
